# Results reported in ChEMBL document CHEMBL1144801, “Synthesis of new benzimidazole linked pyrrolo[2,1-c][1,4]benzodiazepine conjugates with efficient DNA-binding affinity and potent cytotoxicity” (Bioorg Med Chem Lett, 2008).
# Calls of active or inactive are those of the source. The calls are words filed in the database; no cut-off is given here.
# Assays:
# [1] = test system: DNA; experiment: Binding affinity to calf thymus DNA at 1:5 (compound:DNA) molar ratio in 37degC after 18 hrs by thermal denaturation studies; format: nucleic-acid assay; settings: Bos taurus
# Summary of the method: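 Calf thymus DNA with ligand at a 1:5 ligand:DNA molar ratio in aqueous 10 mM sodium phosphate + 1 mM EDTA, pH 7.00. Mixtures were incubated at 37 °C and read at 0 h and 18 h. The read-out was the shift in helix melting temperature (ΔTm) relative to CT-DNA alone.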
# [2] = test system: SK-MEL-2; experiment: Cytotoxicity against human SKMEL2 cells; format: functional
# [3] = test system: SNB-75; experiment: Cytotoxicity against human SNB75 cells; format: functional
# [4] = test system: U-251; experiment: Cytotoxicity against human U251 cells; format: functional
# [5] = test system: SF-539; experiment: Cytotoxicity against human SF539 cells; format: functional
# [6] = test system: SR; experiment: Cytotoxicity against human SR cells; format: functional
# [7] = test system: NCI-H522; experiment: Cytotoxicity against human NCI-H522 cells; format: functional
# [8] = test system: A549; experiment: Cytotoxicity against human A549 cells; format: functional
# [9] = test system: OVCAR-3; experiment: Cytotoxicity against human OVCAR-3 cells; format: functional
# [10] = Cytotoxicity against human HL60(TB) cells; format: functional, HL-60(TB); settings: HL-60
# [11] = test system: CCRF-CEM; experiment: Cytotoxicity against human CCRF-CEM cells; format: functional
# [12] = test system: NCI-H460; experiment: Cytotoxicity against human NCI-H460 cells; format: functional
# [13] = test system: UO-31; experiment: Cytotoxicity against human UO31 cells; format: functional
# [14] = test system: HCT-116; experiment: Cytotoxicity against human HCT116 cells; format: functional
# [15] = test system: RXF 393; experiment: Cytotoxicity against human RXF393 cells; format: functional
# [16] = test system: A498; experiment: Cytotoxicity against human A498 cells; format: functional
# [17] = test system: SF-268; experiment: Cytotoxicity against human SF268 cells; format: functional
# [18] = test system: OVCAR-8; experiment: Cytotoxicity against human OVCAR8 cells; format: functional
# [19] = test system: DU-145; experiment: Cytotoxicity against human DU145 cells; format: functional
# [20] = test system: KM12; experiment: Cytotoxicity against human KM12 cells; format: functional
# [21] = test system: MDA-MB-468; experiment: Cytotoxicity against human MDA-MB-468 cells; format: functional
# [22] = test system: MOLT-4; experiment: Cytotoxicity against human MOLT4 cells; format: functional
# [23] = test system: SK-MEL-5; experiment: Cytotoxicity against human SKMEL5 cells; format: functional
# [24] = test system: K562; experiment: Cytotoxicity against human K562 cells; format: functional
# [25] = test system: HCT-15; experiment: Cytotoxicity against human HCT15 cells; format: functional
# [26] = test system: Malme-3M; experiment: Cytotoxicity against human MALME3M cells; format: functional
# [27] = Cytotoxicity against human OVCAR1 cells; format: functional
# [28] = test system: OVCAR-4; experiment: Cytotoxicity against human OVCAR4 cells; format: functional
# [29] = test system: MCF7; experiment: Cytotoxicity against human MCF7 cells; format: functional
# [30] = test system: SK-MEL-28; experiment: Cytotoxicity against human SKMEL28 cells; format: functional
# [31] = test system: Bacilli; experiment: Inhibition of Bacillus amyloli BamH1 restriction endonuclease-mediated pBR322 cleavage by RED100-restriction endonuclease digestion assay
# Summary of the method: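 Plasmid pBR322 exposed to the conjugate, then digested with BamH1 (20 U) for 1 h at 37 °C. Cut and uncut products separated by agarose gel electrophoresis and visualized by ethidium bromide staining under UV. Controls were untreated pBR322 and a complete BamH1 digest.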
# [32] = test system: M14; experiment: Cytotoxicity against human M14 cells; format: functional
# [33] = test system: HOP-62; experiment: Cytotoxicity against human HOP62 cells; format: functional
# [34] = test system: MDA-MB-231; experiment: Cytotoxicity against human MDA-MB-231 cells; format: functional
# [35] = test system: BT-549; experiment: Cytotoxicity against human BT549 cells; format: functional
# [36] = test system: HOP-92; experiment: Cytotoxicity against human HOP92 cells; format: functional
# [37] = test system: UACC-62; experiment: Cytotoxicity against human UACC62 cells; format: functional
# [38] = test system: MDA-MB-435; experiment: Cytotoxicity against human MDA-MB-435 cells; format: functional
# [39] = test system: OVCAR-5; experiment: Cytotoxicity against human OVCAR5 cells; format: functional
# [40] = test system: LOX IMVI; experiment: Cytotoxicity against human LOXIMVI cells; format: functional
# [41] = test system: CAKI-1; experiment: Cytotoxicity against human CAKI1 cells; format: functional
# [42] = test system: SNB-19; experiment: Cytotoxicity against human SNB19 cells; format: functional
# [43] = test system: NCI-H23; experiment: Cytotoxicity against human NCI-H23 cells; format: functional
# [44] = test system: COLO 205; experiment: Cytotoxicity against human COLO205 cells; format: functional
# [45] = test system: HT-29; experiment: Cytotoxicity against human HT29 cells; format: functional
# [46] = test system: EKVX; experiment: Cytotoxicity against human EKVX cells; format: functional
# [47] = test system: SN12C; experiment: Cytotoxicity against human SN12C cells; format: functional
# [48] = test system: TK-10; experiment: Cytotoxicity against human TK10 cells; format: functional
# [49] = test system: RPMI-8226; experiment: Cytotoxicity against human RPMI8226 cells; format: functional
# [50] = test system: NCI/ADR-RES; experiment: Cytotoxicity against human NCI/ADR-RES cells; format: functional
# [51] = test system: ACHN; experiment: Cytotoxicity against human ACHN cells; format: functional
# [52] = test system: SK-OV-3; experiment: Cytotoxicity against human SKOV3 cells; format: functional
# [53] = test system: SW-620; experiment: Cytotoxicity against human SW620 cells; format: functional
# [54] = test system: T47D; experiment: Cytotoxicity against human T47D cells; format: functional
# [55] = test system: 786-0; experiment: Cytotoxicity against human 786-0 cells; format: functional
# [56] = test system: UACC-257; experiment: Cytotoxicity against human UACC257 cells; format: functional
# [57] = test system: Hs-578T; experiment: Cytotoxicity against human HS578T cells; format: functional
# [58] = test system: NCI-H322M; experiment: Cytotoxicity against human NCI-H322M cells; format: functional
# [59] = test system: NCI-H226; experiment: Cytotoxicity against human NCI-H226 cells; format: functional
# [60] = test system: HCC 2998; experiment: Cytotoxicity against human HCC2998 cells; format: functional
smiles,measurement,setting,value
COc1cc2c(cc1O)N=C[C@@H]1CCCN1C2=O,ΔTm,[1],0.7 °C
COc1cc2c(cc1OCCCn1c(-c3cccs3)nc3ccccc31)N=C[C@@H]1CCCN1C2=O,ΔTm,[1],5.1 °C
COc1cc2c(cc1OCCCCCn1c(-c3ccco3)nc3ccccc31)N=C[C@@H]1CCCN1C2=O,GI50,[2],20 nM
same,GI50,[3],< 10 nM
same,GI50,[4],< 10 nM
same,GI50,[5],< 10 nM
same,GI50,[6],< 10 nM
same,GI50,[7],< 10 nM
same,GI50,[8],< 10 nM
same,GI50,[9],< 10 nM
same,GI50,[10],< 10 nM
same,GI50,[11],< 10 nM
same,GI50,[12],< 10 nM
same,GI50,[13],100 nM
same,GI50,[14],< 10 nM
same,GI50,[15],< 10 nM
same,GI50,[16],< 10 nM
same,GI50,[17],< 10 nM
same,GI50,[18],< 10 nM
same,GI50,[19],20 nM
same,GI50,[20],< 10 nM
same,GI50,[21],< 10 nM
same,ΔTm,[1],7 °C
same,GI50,[22],< 10 nM
same,GI50,[23],< 10 nM
same,GI50,[24],< 10 nM
same,GI50,[25],20 nM
same,GI50,[26],10 nM
same,GI50,[27],10 nM
same,GI50,[28],< 10 nM
same,GI50,[29],< 10 nM
same,GI50,[30],< 10 nM
same,Activity,[31],Active
same,GI50,[32],< 10 nM
same,GI50,[33],< 10 nM
same,GI50,[34],10 nM
same,GI50,[35],< 10 nM
same,GI50,[36],10 nM
same,GI50,[37],< 10 nM
same,GI50,[38],< 10 nM
same,GI50,[39],< 10 nM
same,GI50,[40],< 10 nM
same,GI50,[41],< 10 nM
same,GI50,[42],< 10 nM
same,GI50,[43],< 10 nM
same,GI50,[44],< 10 nM
same,GI50,[45],< 10 nM
same,GI50,[46],< 10 nM
same,GI50,[47],< 10 nM
same,GI50,[48],10 nM
same,GI50,[49],< 10 nM
same,GI50,[50],230 nM
same,GI50,[51],< 10 nM
same,GI50,[52],< 10 nM
same,GI50,[53],< 10 nM
same,GI50,[54],< 10 nM
same,GI50,[55],< 10 nM
same,GI50,[56],< 10 nM
same,GI50,[57],< 10 nM
same,GI50,[58],30 nM
same,GI50,[59],< 10 nM
COc1cc2c(cc1OCCCn1c(-c3ccco3)nc3ccccc31)N=C[C@@H]1CCCN1C2=O,ΔTm,[1],6.1 °C
COc1cc2c(cc1OCCCCn1c(-c3cccs3)nc3ccccc31)N=C[C@@H]1CCCN1C2=O,GI50,[2],1470 nM
same,GI50,[3],1220 nM
same,GI50,[4],1770 nM
same,GI50,[5],1720 nM
same,GI50,[6],450 nM
same,GI50,[7],1040 nM
same,GI50,[8],3220 nM
same,GI50,[9],1720 nM
same,GI50,[10],5180 nM
same,GI50,[11],240 nM
same,GI50,[12],1550 nM
same,GI50,[13],1230 nM
same,GI50,[14],1750 nM
same,GI50,[15],1340 nM
same,GI50,[16],1680 nM
same,GI50,[17],1800 nM
same,GI50,[18],2580 nM
same,GI50,[19],1320 nM
same,GI50,[20],1920 nM
same,GI50,[21],330 nM
same,ΔTm,[1],1 °C
same,GI50,[22],3790 nM
same,GI50,[23],1090 nM
same,GI50,[24],15500 nM
same,GI50,[25],3190 nM
same,GI50,[26],1740 nM
same,GI50,[27],750 nM
same,GI50,[28],1610 nM
same,GI50,[29],660 nM
same,GI50,[30],1530 nM
same,GI50,[60],2080 nM
same,GI50,[32],1350 nM
same,GI50,[34],1390 nM
same,GI50,[35],410 nM
same,GI50,[36],1330 nM
same,GI50,[37],1570 nM
same,GI50,[38],1390 nM
same,GI50,[39],3270 nM
same,GI50,[40],780 nM
same,GI50,[41],940 nM
same,GI50,[42],1530 nM
same,GI50,[43],2050 nM
same,GI50,[44],1070 nM
same,GI50,[45],1970 nM
same,GI50,[46],3360 nM
same,GI50,[47],2500 nM
same,GI50,[48],2090 nM
same,GI50,[49],310 nM
same,GI50,[50],3240 nM
same,GI50,[51],2810 nM
same,GI50,[52],3320 nM
same,GI50,[53],1840 nM
same,GI50,[54],500 nM
same,GI50,[55],1710 nM
same,GI50,[56],2540 nM
same,GI50,[57],1700 nM
same,GI50,[58],2700 nM
same,GI50,[59],2130 nM
COc1cc2c(cc1OCCCCCn1c(-c3cccs3)nc3ccccc31)N=C[C@@H]1CCCN1C2=O,ΔTm,[1],6.1 °C
COc1cc2c(cc1OCCCCn1c(-c3ccco3)nc3ccccc31)N=C[C@@H]1CCCN1C2=O,ΔTm,[1],0 °C
same,Activity,[31],inactive
COc1cc2c(cc1OCCCn1c(-c3ccco3)nc3ccccc31)NC(=O)[C@@H]1CCCN1C2=O,ΔTm,[1],0.7 °C
COc1cc2c(cc1OCCCCCn1c(-c3cccs3)nc3ccccc31)NC(=O)[C@@H]1CCCN1C2=O,ΔTm,[1],0.8 °C
